Source: PubChem
Fh CTSL1 inh: cathepsin L1 inhibition, PFM18AAP counter-screen. inhibition, % at 5.96 µM. AID 1906. hit rate 0.49% among 300,000. recombinant F. hepatica cathepsin L1, Z-Leu-Arg-MCA fluorescence;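 active = inhibition above the mean of all tested compounds plus 3 SD, set per screening campaign, cut at about 17% in these data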;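 also: 0% = plate median of test compound wells and 100% = 1 µM Z-Phe-Ala-diazomethylketone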
VIM-2 inhibitor: blocks Pseudomonas aeruginosa VIM-2 metallo-beta-lactamase | purified VIM-2, nitrocefin hydrolysis, epi-absorbance fluorescence | inhibition, % at 5.6 µM | hit rate 0.89% among 290,000 | AID 1527;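 active = inhibition above the mean of all tested compounds plus 3 SD, cutoff set per screening run, cut at about 7.5% in these data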;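 also: red hydrolysis product quenches plate fluorescence so inhibitors raise well fluorescence; 0% = enzyme with DMSO and 100% = DMSO without enzyme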
M18AAP inhibitor: PfM18AAP enzyme inhibition | recombinant PfM18AAP, H-Glu-NHMec fluorogenic cleavage | inhibition, % at 7.35 µM | hit rate 1.2% among 290,000 | AID 1822;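 active = inhibition above the campaign mean inhibition over all tested compounds plus 3 SD, cut at about 28% in these data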;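 also: 0% = plate median of test compound wells and 100% = 2 mM ZnCl2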
IMP-1 inhibitor: blocks Pseudomonas aeruginosa IMP-1 metallo-beta-lactamase; purified IMP-1, nitrocefin hydrolysis, epi-absorbance fluorescence; inhibition, % at 5.6 µM; hit rate 0.45% among 290,000; AID 1556;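 active = inhibition above the mean plus 3 SD of all compounds in the same screening run, cut at about 4.5% in these data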;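 also: 0% = IMP-1 with DMSO and 100% = DMSO wells lacking enzyme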
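Assay system: purified IMP-1; Quantity: IMP-1 0.2 nM before substrate addition; Medium: HEPES buffer pH 7.1 with ZnSO4 and Brij 35; Incubation: 15 min enzyme–compound preincubation, then 25 min nitrocefin reaction, 25 °C; Signal: fluorescence quenching readout, ex 480/em 530 nm; Controls: DMSO with and without IMP-1; Repeats: singlicate testing.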
Numbers without * were called inactive; . = no result shown. Only some compounds are listed: those with a hit (about 2.7% of all), similar ones and a draw of the others.

SMILES	Fh CTSL1 inh	VIM-2 inhibitor	M18AAP inhibitor	IMP-1 inhibitor
O=C(COc1ccc(Cl)cc1)NCCCNC(=O)c1cccnc1	17*	-2	7	0
COc1cc(NC(=O)c2ccco2)c(C(=O)O)cc1OC	-2	-2	0	-2
COC(=O)CCCc1nc2ccccc2s1	0	-3	3	-1
Cc1ccccc1C(=O)NNC(=O)CSc1nc2ccccc2c(=O)[nH]1	18*	-4	10	-2
O=C(CC(CC(=O)c1ccccc1)C(=O)O)c1ccccc1	-2	8.9*	2	-4
CCc1nc(NCCN2CCOCC2)c2oc3ccccc3c2n1	-2	3	-12	1
O=C(Cc1ccc(-c2ccccc2)cc1)Nc1ccccn1	3	-2	-4	34*
CC(=O)NNC(=S)NCCc1ccccc1	4	-2	30*	-5
Cc1ccc(C)c(NC(=S)NCCSc2ccc(Cl)cc2)c1	-1	-1	-2	-1
O=C(O)c1ccc(CSc2nnc(COc3ccc(Cl)cc3Cl)o2)cc1	40*	.	.	.
Cc1ccc(C(=O)NCCCc2ccccc2)s1	-1	-4	8	-3
Cc1cc(C)nc(NC(=S)NC(=O)c2ccccc2)n1	6	8.4*	7	-3
COc1cc(OC)c2c(=O)cc(-c3ccccc3)oc2c1	8	-1	5	-1
O=C(Cc1ccccc1)Nc1ccc2c(c1)CCC2	-5	-3	4	-3
CCCCOc1ccc([N+](=O)[O-])cc1C(=O)O	1	-2	5	-3
Cc1sc(NC(=O)CSc2nnc(C)c(=O)[nH]2)c(C#N)c1C	2	0	26	4
CNC(=O)c1cc2c(s1)CCCCCC2	2	-5	6	-5
O=C1/C(=C/c2cccs2)SC(=S)N1NS(=O)(=O)c1ccccc1	1	0	4	9.0*
CN(C)S(=O)(=O)c1cccc(NC(=O)COC(=O)c2cccn2C)c1	-17	-1	4	-5
COc1ccc(C2=NN(S(C)(=O)=O)C(c3cccs3)C2)cc1OC (stereo not given)	0	-3	5	-1
Cc1ccc(S(=O)(=O)NCCNc2ccc([N+](=O)[O-])cc2)cc1	3	-2	0	-2
CCC(=O)/C=C1\Sc2ccc(OC)cc2N1CC	6	-1	9	-2
CCCC/C(O)=C1\C(=O)CC(C)(C)CC1=NCCCCCC(=O)O	-1	-2	-19	-3
O=C(OCC(=O)N1CCN(C(=O)c2ccco2)CC1)c1cc(-c2ccccc2)nc2ccccc12	-7	11*	-14	0
COc1cccc(CN(C)C(=O)COc2ccc(C(=O)c3ccc(Cl)cc3)cc2)c1OC	-4	1	-1	-4
SMILES	Fh CTSL1 inh	VIM-2 inhibitor	M18AAP inhibitor	IMP-1 inhibitor
C=CCNC(=O)CC(=O)N/N=C/c1cccc(C)c1	0	-4	5	0
Cc1nc(N(C)C)c2sc(=S)n(C)c2n1	0	7.9*	0	-2
CC(C)CCOC(=O)/C(=C/c1ccco1)NC(=O)/C=C/c1ccccc1	22*	-2	2	0
COc1ccc(-c2cc(=O)oc3cc(O)ccc23)cc1	1	8.6*	1	-1
CC(=O)c1ccc(OCC(=O)N2CCCC(Nc3ccc(C)c(C)c3)C2)cc1 (stereo not given)	5	-2	26	-3
O=C(Nc1ccc([N+](=O)[O-])cc1)c1ccccc1	-1	-1	-11	-2
COC(=O)c1c(C(=O)OC)c2cc(C)ccn2c1Cl	-4	8.1*	-1	-4
O=c1c(=O)n(O)c2ccccc2n1O	1	4	-1	11*
CC(Oc1cc2oc(=O)c3c(c2cc1Cl)CCC3)C(=O)NCCCN1CCOCC1 (stereo not given)	-2	-1	-6	-2
S=c1[nH]nc(-c2ccc3ccccc3n2)n1-c1ccc2ncccc2c1	0	4	17	0
Cc1ccc(SCc2ccc(C(=O)Nc3cccnc3)cc2)cc1	4	2	-9	15*
CC(C(=O)O)N1C(=O)/C(=C/C=C/c2ccco2)SC1=S (stereo not given)	4	-2	18	5.8*
CCC(Oc1ccc2c(c1)C(=O)CC(C)(C)O2)C(=O)NCCN1CCCCCC1 (stereo not given)	37*	-1	15	-1
c1ccc(COc2cccc(CNCc3ccccn3)c2)cc1	-4	8.2*	-3	-4
COc1ccc(-c2cc(C(=O)NCC(C)C)no2)cc1	-5	-1	-2	-4
CC(=O)Nc1ccc(NS(=O)(=O)c2cccc3nonc23)cc1	17*	1	6	-1
CCc1nc2ccccc2n1CC(O)COCC1CC=CCC1 (stereo not given)	5	-2	4	-2
COc1ccc(-c2[nH]ncc2/C=N\NC(=O)c2ccc(Br)o2)cc1OC	2	-6	5	-4
O=C(NCCCn1cccn1)c1cc(COc2ccc(F)cc2Cl)on1	-1	-2	30*	-3
COc1ccc(-c2csc(NC3CCCCC3)n2)c(OC)c1	1	-2	-4	8.0*
O=c1oc2c(O)cccc2cc1-c1nc2ccccc2[nH]1	.	6	7	7.2*
COc1ccc(-c2cn(-c3ccc(C)c(Cl)c3)c(=S)[nH]2)cc1OC	4	-4	22	-1
COc1ccc(CC(=O)NCc2ccccc2)cc1	-2	-2	-2	-1
CC(=O)N(C(C)=O)S(=O)(=O)c1ccc(N=NN2CCCCC2)cc1	4	-2	-6	-1
O=C(COC(=O)c1ccc(=O)n(Cc2ccccc2)n1)Nc1ccc2c(c1)OCCO2	19*	-1	4	-4
SMILES	Fh CTSL1 inh	VIM-2 inhibitor	M18AAP inhibitor	IMP-1 inhibitor
COC(=O)Nc1sc2c(c1C(N)=O)CCC(C)C2 (stereo not given)	-3	-2	49*	0
CCOC(=O)N1CCC(NC(=O)c2cc(C(=O)Nc3cccc(OC)c3)ccc2CO)CC1	-1	-2	-1	-2
COc1ccc(N2CCN(C(=O)C(NC(=O)c3c(F)cccc3F)C(C)C)CC2)cc1 (stereo not given)	26*	0	17	2
Cc1nc2c(sc(=S)n2Cc2ccco2)c(=O)n1CC(=O)Nc1ccccc1F	1	-2	-4	6.0*
c1ccc(COc2cccc(CNCc3cccnc3)c2)cc1	-1	-2	-2	-1
COc1ccccc1N1CCN(/N=C/c2ccc(O)c(O)c2)CC1	-1	-2	63*	-1
COc1ccc2c(C(=O)CCl)c[nH]c2c1	36*	-3	-1	-2
O=C(CN1C(=O)/C(=C/c2cccc(Br)c2)SC1=S)NCCCN1CCOCC1	-2	-3	17	4.8*
